Laboratory results as given in ChEMBL document CHEMBL5705904 (N Engl J Med, 2016).
Active and inactive are the calls of the source. No cut-off for these calls is given here.

How the values were obtained:
[1] = AUC(0 to 6 hrs) in human at 100 mg, po administered for 8 days by LC-MS/MS analysis; type: ADME, organism-based; conditions: in vivo, time 8 day
Outline: (§1)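 Steady-state plasma sampling on cycle 1 day 8 in patients, predose and 0.25, 0.5, 0.75, 1, 2, 4 and 6 h post-dose, into lithium heparin. Plasma was stored at -80°C. Drug was quantified by validated LC-MS/MS against a stable labeled internal standard, using only values at or above LLOQ and nominal sampling times.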

[2] = AUC(0 to 12 hrs) in human at 100 mg, po BID administered for 8 days by LC-MS/MS analysis; type: ADME, organism-based; conditions: in vivo, time 8 day; outline: as §1
[3] = Apparent volume of distribution during terminal phase in human at 100 mg, po BID administered for 8 days by LC-MS/MS analysis; type: ADME, organism-based; conditions: in vivo, time 8 day, read-out: Vz/F; outline: as §1
[4] = Cmax in human at 100 mg, po BID administered for 8 days by LC-MS/MS analysis; type: ADME, organism-based; conditions: in vivo, time 8 day; outline: as §1
[5] = molecular target: T1, Tyrosine-protein kinase TXK (Homo sapiens, UniProt P42681); test: Inhibition of recombinant TXK (unknown origin) preincubated for 1 hr in presence of ATP by Z-Lyte assay
T1 sequence (P42681 whole entry): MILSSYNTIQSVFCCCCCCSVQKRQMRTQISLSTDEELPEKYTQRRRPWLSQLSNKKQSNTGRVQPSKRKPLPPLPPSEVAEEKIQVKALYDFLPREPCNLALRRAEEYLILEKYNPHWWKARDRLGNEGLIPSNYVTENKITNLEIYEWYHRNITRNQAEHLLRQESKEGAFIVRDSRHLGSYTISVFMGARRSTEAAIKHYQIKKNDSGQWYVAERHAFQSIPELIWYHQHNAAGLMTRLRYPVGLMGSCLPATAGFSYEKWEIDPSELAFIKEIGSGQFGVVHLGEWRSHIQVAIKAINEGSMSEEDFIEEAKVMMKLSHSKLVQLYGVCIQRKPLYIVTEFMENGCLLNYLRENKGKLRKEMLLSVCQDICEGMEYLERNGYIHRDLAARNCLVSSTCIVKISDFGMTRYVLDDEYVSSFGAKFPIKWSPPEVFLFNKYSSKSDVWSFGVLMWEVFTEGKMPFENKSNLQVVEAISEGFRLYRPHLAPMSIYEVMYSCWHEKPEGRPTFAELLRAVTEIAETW

[6] = AUC(0 to 12 hrs) in human at 100 mg, po administered for 8 days by LC-MS/MS analysis; type: ADME, organism-based; conditions: in vivo, time 8 day; outline: as §1
[7] = Apparent oral clearance in human at 400 mg, po administered for 8 days by LC-MS/MS analysis; type: ADME, organism-based; conditions: in vivo, time 8 day; outline: as §1
[8] = molecular target: Tyrosine-protein kinase Fyn (Homo sapiens, UniProt P06241); test: Inhibition of recombinant FYN (unknown origin) preincubated for 1 hr […] by Z-Lyte assay
Sequence of Tyrosine-protein kinase Fyn (P06241 whole entry): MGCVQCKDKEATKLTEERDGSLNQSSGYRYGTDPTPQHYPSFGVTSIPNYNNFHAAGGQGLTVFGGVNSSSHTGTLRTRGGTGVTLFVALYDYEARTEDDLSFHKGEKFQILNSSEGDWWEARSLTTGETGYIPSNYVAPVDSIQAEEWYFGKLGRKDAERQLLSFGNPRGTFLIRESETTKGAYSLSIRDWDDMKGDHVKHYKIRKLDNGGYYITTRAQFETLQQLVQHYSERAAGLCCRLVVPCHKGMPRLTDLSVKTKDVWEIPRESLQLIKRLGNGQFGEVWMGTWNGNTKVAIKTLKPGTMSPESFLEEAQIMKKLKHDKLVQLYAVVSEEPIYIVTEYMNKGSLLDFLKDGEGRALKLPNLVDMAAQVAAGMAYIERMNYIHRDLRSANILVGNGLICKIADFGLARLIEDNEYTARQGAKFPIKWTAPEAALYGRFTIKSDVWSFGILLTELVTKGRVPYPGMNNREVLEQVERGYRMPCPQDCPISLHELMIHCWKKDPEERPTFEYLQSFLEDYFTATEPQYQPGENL
Outline: (§2)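 Recombinant kinase activity was measured by Z'-LYTE with ATP at each enzyme's Km. Inhibitor came from a 10 mM DMSO stock and was tested at 10 concentrations. Compound was preincubated with kinase for 1 h before ATP addition started the reaction, for about 2 h total compound-kinase exposure. IC50 is from 2–3 independent experiments.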

[9] = Apparent volume of distribution during terminal phase in human at 100 mg, po administered for 8 days by LC-MS/MS analysis; type: ADME, organism-based; conditions: in vivo, time 8 day, read-out: Vz/F; outline: as §1
[10] = Half life in human at 175 mg, po administered for 8 days by LC-MS/MS analysis; type: ADME, organism-based; conditions: in vivo, time 8 day; outline: as §1
[11] = Terminal elimination half life in human at 250 mg, po administered for 8 days by LC-MS/MS analysis; type: ADME, organism-based; conditions: in vivo, time 8 day, read-out: LambdaZ (converted)
[12] = Tmax in human at 175 mg, po administered for 8 days by LC-MS/MS analysis; type: ADME, organism-based; conditions: in vivo, time 8 day
Outline: (§3)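 Patient plasma sampled on cycle 1 day 8 at predose and 0.25, 0.5, 0.75, 1, 2, 4 and 6 h post-dose, in lithium heparin. […] Tmax read directly from each individual's data; summarized descriptively.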

[13] = Apparent oral clearance in human at 100 mg, po BID administered for 8 days by LC-MS/MS analysis; type: ADME, organism-based; conditions: in vivo, time 8 day; outline: as §1
[14] = Tmax in human at 250 mg, po administered for 8 days by LC-MS/MS analysis; type: ADME, organism-based; conditions: in vivo, time 8 day; outline: as §3
[15] = AUC(0 to 6 hrs) in human at 400 mg, po administered for 8 days by LC-MS/MS analysis; type: ADME, organism-based; conditions: in vivo, time 8 day; outline: as §1
[16] = AUC(0 to infinity) in human at 100 mg, po BID administered for 8 days by LC-MS/MS analysis; type: ADME, organism-based; conditions: in vivo, time 8 day; outline: as §1
[17] = molecular target: Tyrosine-protein kinase Fgr (Homo sapiens, UniProt P09769); test: Inhibition of recombinant FGR (unknown origin) preincubated for 1 hr in presence of ATP by Z-Lyte assay; outline: as §2
Sequence of Tyrosine-protein kinase Fgr (P09769 whole entry): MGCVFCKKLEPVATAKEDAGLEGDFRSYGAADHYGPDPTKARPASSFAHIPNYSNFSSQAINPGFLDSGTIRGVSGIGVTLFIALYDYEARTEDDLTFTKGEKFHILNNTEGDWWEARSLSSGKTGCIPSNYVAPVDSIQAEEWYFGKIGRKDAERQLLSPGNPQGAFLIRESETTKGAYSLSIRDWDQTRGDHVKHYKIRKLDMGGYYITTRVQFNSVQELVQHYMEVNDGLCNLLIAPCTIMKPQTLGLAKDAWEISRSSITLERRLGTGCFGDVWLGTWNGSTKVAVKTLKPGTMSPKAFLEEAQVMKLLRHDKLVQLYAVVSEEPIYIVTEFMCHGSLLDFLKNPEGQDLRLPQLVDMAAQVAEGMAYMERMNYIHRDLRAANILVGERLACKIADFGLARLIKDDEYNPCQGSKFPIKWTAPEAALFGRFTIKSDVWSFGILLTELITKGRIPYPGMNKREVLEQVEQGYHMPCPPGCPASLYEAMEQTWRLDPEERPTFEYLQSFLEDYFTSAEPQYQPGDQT

[18] = Apparent oral clearance in human at 175 mg, po administered for 8 days by LC-MS/MS analysis; type: ADME, organism-based; conditions: in vivo, time 8 day; outline: as §1
[19] = Apparent volume of distribution during terminal phase in human at 400 mg, po administered for 8 days by LC-MS/MS analysis; type: ADME, organism-based; conditions: in vivo, time 8 day, read-out: Vz/F; outline: as §1
[20] = Tmax in human at 100 mg, po administered for 8 days by LC-MS/MS analysis; type: ADME, organism-based; conditions: in vivo, time 8 day; outline: as §3
[21] = AUC(0 to 24 hrs) in human at 175 mg, po administered for 8 days by LC-MS/MS analysis; type: ADME, organism-based; conditions: in vivo, time 8 day; outline: as §1
[22] = Cmax in human at 100 mg, po administered for 8 days by LC-MS/MS analysis; type: ADME, organism-based; conditions: in vivo, time 8 day; outline: as §1
[23] = Tmax in human at 100 mg, po BID administered for 8 days by LC-MS/MS analysis; type: ADME, organism-based; conditions: in vivo, time 8 day; outline: as §3
[24] = Half life in human at 250 mg, po administered for 8 days by LC-MS/MS analysis; type: ADME, organism-based; conditions: in vivo, time 8 day; outline: as §1
[25] = Tmax in human at 400 mg, po administered for 8 days by LC-MS/MS analysis; type: ADME, organism-based; conditions: in vivo, time 8 day; outline: as §3
[26] = Half life in human at 400 mg, po administered for 8 days by LC-MS/MS analysis; type: ADME, organism-based; conditions: in vivo, time 8 day; outline: as §1
[27] = Drug accumulation in human at 100 to 400 mg, po administered for 6 hrs by LC-MS/MS analysis; type: ADME, organism-based; conditions: in vivo, dose 100-400 mg
[28] = AUC(0 to infinity) in human at 400 mg, po administered for 8 days by LC-MS/MS analysis; type: ADME, organism-based; conditions: in vivo, time 8 day; outline: as §1
[29] = Terminal elimination half life in human at 100 mg, po administered for 8 days by LC-MS/MS analysis; type: ADME, organism-based; conditions: in vivo, time 8 day, read-out: LambdaZ (converted)
[30] = Apparent oral clearance in human at 100 mg, po administered for 8 days by LC-MS/MS analysis; type: ADME, organism-based; conditions: in vivo, time 8 day; outline: as §1
[31] = molecular target: Tyrosine-protein kinase BTK (Homo sapiens) (UniProt Q06187); conditions: Platelet, dose 25-1000 nM, time 30.0 min
Sequence of Tyrosine-protein kinase BTK (Homo sapiens) (Q06187 whole entry): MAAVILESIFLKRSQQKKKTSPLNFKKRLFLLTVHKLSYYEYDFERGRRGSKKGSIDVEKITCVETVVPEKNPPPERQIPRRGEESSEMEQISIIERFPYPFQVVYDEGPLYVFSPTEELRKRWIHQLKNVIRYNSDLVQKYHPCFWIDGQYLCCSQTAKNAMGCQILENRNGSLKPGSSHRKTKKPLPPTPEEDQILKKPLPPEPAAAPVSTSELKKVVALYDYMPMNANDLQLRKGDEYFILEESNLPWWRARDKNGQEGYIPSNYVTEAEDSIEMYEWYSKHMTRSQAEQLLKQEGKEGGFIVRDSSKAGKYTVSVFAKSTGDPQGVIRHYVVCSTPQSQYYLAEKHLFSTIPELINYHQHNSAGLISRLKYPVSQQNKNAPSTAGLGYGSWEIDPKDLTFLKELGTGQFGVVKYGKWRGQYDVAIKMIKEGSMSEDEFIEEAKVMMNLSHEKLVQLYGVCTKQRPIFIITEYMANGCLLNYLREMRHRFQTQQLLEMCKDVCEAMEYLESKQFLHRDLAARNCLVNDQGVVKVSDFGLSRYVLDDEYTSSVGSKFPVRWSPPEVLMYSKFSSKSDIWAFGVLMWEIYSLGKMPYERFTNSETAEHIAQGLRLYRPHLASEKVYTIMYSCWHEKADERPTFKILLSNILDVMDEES

CC#CC(=O)N1CCC[C@H]1c1nc(-c2ccc(C(=O)Nc3ccccn3)cc2)c2c(N)nccn12 [ACALABRUTINIB] gave an AUC at 192 h [1] of 584 ng·h/mL, an AUC at 192 h [2] of 926 ng·h/mL and a Vd/F [3] of 361 L. For the same compound, the Cmax [4] was 827 ng/mL, the IC50 [5] was 368 nM and the AUC at 192 h [6] was 602 ng·h/mL. The CL/F [7] was 5200 mL/min, the IC50 [8] was > 1000 nM and the Vd/F [9] was 308 L. For the same compound, the half-life [10] was 61.2 min, the k el at 192 h [11] was 0.000206 s⁻¹ and the Tmax [12] was 38.4 min. The CL/F [13] was 2750 mL/min, the Tmax [14] was 66 min and the AUC at 192 h [15] was 1730 ng·h/mL. For the same compound, the AUC(0-inf) [16] was 927 ng·h/mL, the IC50 [17] was > 1000 nM and the CL/F [18] was 3550 mL/min. For the same compound, the Vd/F [19] was 677 L, the Tmax [20] was 48.6 min and the AUC at 192 h [21] was 1160 ng·h/mL. It also gave a Cmax [22] of 529 ng/mL, a Tmax [23] of 60 min and a half-life [24] of 56.5 min. The Tmax [25] was 55.2 min, the half-life [26] was 83.4 min and the Drug uptake [27] was “Not Active”. For the same compound, the AUC(0-inf) [28] was 1870 ng·h/mL, the k el at 192 h [29] was 0.00017 s⁻¹ and the CL/F [30] was 3000 mL/min. For the same compound, the inhibition [31] was “inactive”.
